Assay outcomes (PubChem)
MT1-MMP act inh = blockers of MT1-MMP proenzyme processing, primary screen, HT1080 RFP-PRO-GFP cells, GFP/RFP fluorescence; Matrix metalloproteinase-14 (Homo sapiens), P50281; GFP/RFP ratio fluorescence, overnight; percent of plate control window, DMSO zero; GFP/RFP ratio change, % at 20 µM; 0.061% of 360,000 active;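 active means GFP/RFP ratio change of at least 30% with cell ATP level not reduced by more than half and red fluorescence within 50% of control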
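system = RFP-PRO-GFP reporter HT1080 cells | dosing = 20 µM single dose, 1% DMSO | timing = overnight cell settling, then overnight compound exposure, 37 °C, 5% CO2 | read-out basis = GFP/RFP fluorescence ratio | controls = DMSO and RFP-L50D-GFP cell wells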
DDE Tn6 FP inh = inhibitors of Tn6 peptide binding to fibrin DD(E), primary screen, biochemical, fluorescence polarization, human fibrin, Tn6 probe; inhibition, % at 8.3 µM; AID 720509, 2013; 0.21% of 370,000 active; Fibrin DD(E) TRITC-Tn6 fluorescence polarization displacement; Fibrinogen beta chain (Homo sapiens), P02675;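 active means inhibition above a per-campaign cutoff: mean of compounds within control limits plus 3 SD, cut at about 15% in these data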;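 further: 0% = median of all compound wells on the plate and 100% = blocking peptide control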
Neddyl block = inhibitors of cullin neddylation, primary screen, biochemical, TR-FRET, uHTS, NAE and Ubc12; 0.58% of 360,000 active; NEDD8-conjugating enzyme Ubc12 (Homo sapiens) + NEDD8-activating enzyme E1 regulatory …; AID 651699, 2012; calls only at 25 µM; in the data active means inhibition above about 36%
Target sequence (P61081 whole entry, looked up): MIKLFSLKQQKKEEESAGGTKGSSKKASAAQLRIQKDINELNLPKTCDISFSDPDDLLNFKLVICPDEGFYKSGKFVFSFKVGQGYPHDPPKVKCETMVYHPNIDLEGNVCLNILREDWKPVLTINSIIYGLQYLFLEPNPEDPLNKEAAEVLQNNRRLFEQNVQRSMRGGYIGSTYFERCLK
Target sequence (Q13564 whole entry, looked up): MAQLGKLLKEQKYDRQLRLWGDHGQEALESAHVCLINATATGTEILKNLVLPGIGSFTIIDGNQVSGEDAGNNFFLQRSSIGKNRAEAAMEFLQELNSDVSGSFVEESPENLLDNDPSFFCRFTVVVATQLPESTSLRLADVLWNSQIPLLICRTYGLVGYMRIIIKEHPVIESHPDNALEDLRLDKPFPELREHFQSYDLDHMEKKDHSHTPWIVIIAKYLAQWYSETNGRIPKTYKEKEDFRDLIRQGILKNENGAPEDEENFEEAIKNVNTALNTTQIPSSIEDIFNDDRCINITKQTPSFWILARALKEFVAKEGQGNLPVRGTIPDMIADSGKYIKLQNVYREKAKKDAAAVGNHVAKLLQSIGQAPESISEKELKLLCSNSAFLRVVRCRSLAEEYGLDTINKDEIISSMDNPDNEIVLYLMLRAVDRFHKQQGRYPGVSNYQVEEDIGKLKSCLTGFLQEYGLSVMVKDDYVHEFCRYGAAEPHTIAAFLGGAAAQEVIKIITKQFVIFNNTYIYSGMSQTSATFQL
SKN-1 inh = suppressors of acrylamide-induced Pgst-4::GFP reporter in worms, primary screen, SKN-1 inhibitor project, whole organism, uHTS, GFP/RFP fluorescence ratio, strain VP596. inhibition, % at 21.8 µM. C. elegans VP596 Pgst-4::GFP/RFP ratio, 24 h. AID 624304, 2012. 0.49% of 360,000 active;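 active means interference check ratio from 0.5 to 1.5 plus GFP to RFP signal ratio inhibition reaching or exceeding a fixed threshold, cut at about 30% in these data, passing the limit was not always enough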
proKLK7 act = proKLK7 zymogen activators, primary screen, biochemical, fluorescence intensity. Kallikrein-7 (Homo sapiens), P49862. purified proKLK7, EDANS-DABCYL substrate fluorescence; 100% is mature enzyme control, 0% vehicle. activation, % at 7 µM. 0.9% of 370,000 active. AID 652039, 2013;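 active means activation above the mean of all tested compounds plus 3 SD, computed per campaign excluding outliers beyond control limits, cut at about 13% in these data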
Tn7 DDE FP = inhibitors of Tn7 peptide binding to fibrin DD(E), primary screen, biochemical, fluorescence polarization, human fibrin, Tn7 probe. Fibrinogen beta chain (Homo sapiens), P02675. FP displacement of FITC-Tn7 peptide from fibrin DD(E); 0% = median of compound wells per plate. inhibition, % at 8.3 µM. 0.13% of 370,000 active. AID 720508, 2013;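 active means inhibition above the mean of compounds falling within the control limits plus 3 SD of them, cut at about 14% in these data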;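 further: 0% = plate median of compound wells and 100% = 10 µM Aha-Tn7 peptide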
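System: human fibrin DD(E); quantity: Fibrin-DD(E) at 2 µM final; also added: fluorescent Tn7 probe at 0.1 µM; compound dosing: single nominal test concentration of 8.3 µM per compound; schedule: 10 min preincubation, 3 h with tracer, room temperature; detection: fluorescence polarization of the labelled Tn7 tracer; repeats: one replicate per compound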
KLK7 act conf = proKLK7 zymogen activators, confirmation, biochemical, fluorescence intensity, triplicate; shares compounds with proKLK7 act; purified proKLK7, EDANS-DABCYL substrate fluorescence; scaled: vehicle 0, mature enzyme 100; activation, % at 7 µM; 68% of 3,200 active; AID 686949, 2013;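 active means activation, as change over the incubation, above the mean of all tested compounds plus 3 SD, cut at about 13% in these data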
EDANS-DABCYL int = EDANS-DABCYL substrate optical interference, artefact control for kallikrein-7 zymogen activator project, biochemical, fluorescence intensity, high throughput. no enzyme, 4 h; solvent 0%, active enzyme control 100%. shares compounds with proKLK7 act. 80% of 3,200 active. activation, % at 7 µM;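 active means activation above the all-compound mean plus 3 SD, ignoring values outside control-based bounds, cut at about 4.8% in these data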;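 further: value is the 4 h activation minus the activation read at time zero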
EDANS interf = optically interferes with EDANS-DABCYL fluorescence, kallikrein-7 activator counter-screen | shares compounds with proKLK7 act | EDANS-DABCYL peptide fluorescence interference, no enzyme | EC50, µM | 20% of 250 active;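 active means compounds that raise the fluorescence signal in this interference counterscreen, with EC50 at or below 10 µM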;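 further: intact quenched peptide substrate alone read at 355 nm excitation and 520 nm emission; signal is fluorescence gain from T0 to T4 after four hours at room temperature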
DDE Tn7 confirm = inhibitors of Tn7 peptide binding to fibrin DD(E), confirmation, biochemical, fluorescence polarization, human fibrin, Tn7 probe | shares compounds with Tn7 DDE FP | FP displacement of TRITC-Tn7 peptide from DD(E); 0% set at plate's compound-well median | inhibition, % at 8.3 µM | 5% of 460 active;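 active means inhibition above the campaign cutoff, the mean of compounds within control limits plus 3 SD, cut at about 14% in these data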;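 further: 100% = median FP of high control wells holding Aha-Tn7 inhibitor peptide; displacers lower polarization since freed probe rises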
DDE Tn7 FP ctr = counter-screen hit for Tn7 peptide-fibrin DD(E) binding disruption; shares compounds with Tn7 DDE FP; TRITC-Tn7 probe displacement, fluorescence polarization; inhibition, % at 8.3 µM; 3% of 460 active;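 active means inhibition above the cutoff, the mean of compounds lying between the control bounds plus 3 SD of those compounds, cut at about 17% in these data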;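 further: 0% = median of compound sample wells and 100% = excess unlabeled Aha-Tn7 peptide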
* hit, by the source's call; i = inactive; · = no result given. Only some compounds are listed: those with a hit (about 2.2% of all), similar ones and a draw of the others.

SMILES	MT1-MMP act inh	DDE Tn6 FP inh	Neddyl block	SKN-1 inh	proKLK7 act	Tn7 DDE FP	KLK7 act conf	EDANS-DABCYL int	others
CN(C)[C@@H]1C(=O)C(C(N)=O)=C(O)[C@@]2(O)C(=O)C3=C(O)c4c(O)ccc(Cl)c4[C@@](C)(O)C3C[C@@H]12 (some centres not stated)	-25	-15	i	13	25*	-3	17*	17*
OC1CN2CCC(O)C2C(O)C1O (configuration not stated)	·	-11	·	·	0	11	·	·
Nc1ccc2nonc2c1[N+](=O)[O-]	-118	0	i	-13	0	20*	·	·	DDE Tn7 confirm=2;DDE Tn7 FP ctr=-2
Cc1ccccc1-n1c(O)c(/C=C2/C(c3ccccc3)=Nc3ccccc32)c(=O)[nH]c1=O	-7	-2	i	16	0	6	·	·
c1ccc2c(c1)[nH]c1cnccc12	2	1	·	-23	46*	-9	18*	21*
N#C[C@H](O[C@@H]1O[C@H](CO[C@@H]2O[C@H](CO)[C@@H](O)[C@H](O)[C@H]2O)[C@@H](O)[C@H](O)[C@H]1O)c1ccccc1	-4	8	i	10	0	0	·	·
CC[C@]12CCN(CC3(O)CC3)[C@H](Cc3ccc(O)cc31)C2(C)C	·	4	·	·	0	1	·	·
COCCN1Cc2cc(=O)n3c([nH]c4ccccc43)c2C1=N	0	4	·	-4	22*	-4	19*	-8	EDANS interf=>70
CCCCN1C(=O)/C(=C\c2ccco2)C(=O)N(CCc2ccccc2)C1=O	-14	-3	i	-5	0	-4	·	·
CC(C)c1ccc(-n2c(O)c(/C=N/NC(=O)c3ccccc3O)c(=O)[nH]c2=S)cc1	11	0	i	-2	0	4	·	·
FC(F)(F)c1cccc(NC2=NCCCS2)c1	3	6	i	-4	1	14*	·	·	DDE Tn7 confirm=-5;DDE Tn7 FP ctr=-8
Cc1cc(=O)oc2cc(OCC(=O)N3C[C@H]4C[C@@H](C3)c3cccc(=O)n3C4)c(Cl)cc12	2	-1	i	6	0	13	·	·
Nc1ccc2ccc3cccc[n+]3c2c1	-174	5	i	-100	95*	70*	73*	66*	DDE Tn7 confirm=25*;DDE Tn7 FP ctr=-11
O=C(c1cccn2c(=O)c3ccccc3nc12)N1CCC2(CC1)OCCO2	3	3	·	0	40*	5	42*	49*
